The values that follow come from ChEMBL document CHEMBL4513216, “Probing the Open Global Health Chemical Diversity Library for Multistage-Active Starting Points for Next-Generation Antimalarials” (ACS Infect Dis, 2020).

Molecules are shown by their SMILES.

The data set in a line: Toxicity liver stage against HepG2, at 10uM. It is filed as cell-based. More on the design: test concentration 10 uM, cell line HepG2-A16-CD81EGFP. To be noted: human, HepG2-A16-CD81EGFP cells; read-out: INHIBITION
The method, boiled down: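 Uninfected HepG2-A16-CD81EGFP cells, 3 × 10^3 per well, 1536-well, plated on prespotted compound at 10 μM final, parasite-free screening media added to match infected plates; puromycin 10 μM positive, DMSO 0.5% negative; run in parallel with 48 h PbLuc assay at 37 °C, 5% CO2; viability by CellTiter-Glo luminescence, normalized to controls.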
Consider `Cc1nc(C(=O)N[C@H]2COC[C@@H]2N2CCCCC2)cs1`, for which the cytotoxicity at 10 µM turned out to be 15.5%.
On to `COCCC(=O)N1CCC2(COCc3cnc(NCC4CC4)nc32)C1` (configuration not stated), for which the cytotoxicity at 10 µM was found to be 6.24%.
The figure for `Cc1noc(C)c1CN1CCN(C)c2ncccc2C1` is -77%.
As to `CC(C)Nc1cccc(CC2CCN(C)C2)n1` (configuration not stated), the cytotoxicity at 10 µM is -27.6%.
In the case of `Cc1nn(C)c(Cl)c1C1CCCN1Cc1ccccn1` (configuration not stated), the cytotoxicity at 10 µM was -0.459%.
The figure for `Cc1ccc(NC(=O)NC(C)c2nc[nH]n2)cc1` (configuration not stated) is -0.665%; for `CCc1nc(CN(C)C2CCN(CCCOc3ccccc3)C2)no1` (configuration not stated) it is 0.141%; for `CCOCCn1c(=O)n(Cc2ccccc2F)c2cc(C(=O)O)cnc21` it is -6.46%.
The result for `COCCNc1nnc(S(=O)(=O)CCC(C)(C)C#N)s1` reads 10.7%; that for `CCn1cnnc1CNC(=O)N1CCN(c2nccs2)CC1`, -2.72%; that for `CN(C)S(=O)(=O)N1C[C@H](Oc2cccnc2)[C@H]2OCCC[C@H]21`, 14.8%.
The result for `COCC(=O)NC1CC2(CCN(Cc3ccco3)CC2)c2ccccc21` (configuration not stated) reads 5.61%; that for `CCc1ccc(CN2CCCC(c3nn(C)c(=O)n3CC)C2)nc1` (configuration not stated), 1.93%.
For the compound `O=C(Nc1cccnc1)NC1(c2cccc(F)c2)CC1`, the cytotoxicity at 10 µM was 1.41%.
With `Cc1ccccc1C(=O)NC1CCN(Cc2ncc(C(C)(C)C)o2)CC1`, the cytotoxicity at 10 µM is -17.5%.
`CN(C)C(=O)[C@@H]1C[C@@H]2CCN(C3CCOCC3)C[C@@H]2O1`: the cytotoxicity at 10 µM is -7.56%.
The figure for `CN(Cc1cccnc1)C1CC2(CCN(c3ncccn3)CC2)C1` is -3.31%; for `Cc1nc(-c2cc(C(=O)NCC(C)(C)CO)c3ccccn23)cs1` it is 6.1%.
`CCN(CC)Cc1cc(C(=O)N2CCC3(CCN(C)CC3)C2)c(C)o1`: the cytotoxicity at 10 µM was determined as 4.92%.
As to `CN1CCC(N(C)C[C@H]2CC[C@@H](Cc3cccc(O)c3)O2)CC1`, the cytotoxicity at 10 µM is -12.2%.
On to `COCCNc1ccc(CC2CCCN(Cc3c[nH]cn3)C2)nn1` (configuration not stated), for which the cytotoxicity at 10 µM is -2.7%.
For `O=C(c1cscn1)N(CCCO)S(=O)(=O)c1cccs1`, the cytotoxicity at 10 µM was -11.3%.
The result for `O=C1COC2(CCN(c3ccccn3)CC2)CN1` reads 9.52%; that for `COc1ccc(NC(=O)C2CC(=O)N(C)C2)cn1` (configuration not stated), -16.5%.
The figure for `Cc1ccsc1C(=O)N1CCC2(CC(N(C)c3ccncn3)C2)C1` (configuration not stated) is -5.75%; for `Cc1[nH]nc2ncc(C(=O)N3CCN(CC(C)(C)O)CC3)cc12` it is -0.0414%; for `Cn1ncc2c1CCCC2NCc1cccc(OC2CCCC2)c1` (configuration not stated) it is -19.3%.
With `O=C(CCOc1ccccc1)N1CCC(Nc2cccnn2)CC1`, the cytotoxicity at 10 µM is -9.29%.
Consider `COc1ccc(-n2ccc(C(=O)N3CCC(C(N)=O)C3)n2)cc1` (configuration not stated), for which the cytotoxicity at 10 µM was -6.04%.
Consider `CC(C)(C)c1n[nH]c(C2CN(CC3CCC3)CCO2)n1` (configuration not stated), for which the cytotoxicity at 10 µM amounted to 9.15%.
Consider `Cc1cc2c(=O)n3c(nc2s1)CCN(Cc1cnc(C)n1C)CC3`, for which the cytotoxicity at 10 µM was -7.73%.
The result for `Cc1nn(C)c(N(C)C)c1CNC(C)COc1cccc(F)c1` (configuration not stated) reads -4.96%; that for `CN1CC(=O)N(c2cccnc2)CC12CCN(C(=O)c1cccn1C)C2` (configuration not stated), 1.14%.
The result for `CCN(Cc1cccc(F)c1)Cc1nc2c(cnn2C)c(=O)[nH]1` reads 3.71%; that for `Cc1ncnc2c1CCN(Cc1cccs1)CC2`, 1.17%.
`CC1(C)C[C@H](CCNC(=O)c2ccncc2)c2ccccc2O1`: the cytotoxicity at 10 µM was -5.55%.
`CCN(C)c1ncnc2c1CCN(Cc1ccc(F)cc1)CC2`: the cytotoxicity at 10 µM turned out to be 3.1%.
Regarding `Cc1cnc(CN2CCCC(c3nc4ccccc4n3C(C)C)C2)o1` (configuration not stated), the cytotoxicity at 10 µM is -8.14%.
For `CN(Cc1cc(C(C)(C)C)n[nH]1)C(=O)c1ccc2nccn2c1`, the cytotoxicity at 10 µM is -7.01%.
`CC(c1ncc(C(C)(C)C)o1)N1CCN(Cc2ccncc2)CC1` (configuration not stated): the cytotoxicity at 10 µM is -12.3%.
As for `CC(C)c1nc(-c2ccnc(N3CCNCC3)n2)no1`, the cytotoxicity at 10 µM is 1.01%.
The figure for `CCCNC(=O)CNc1ccccc1OCCC(=O)OC` is 8.95%; for `Cc1ncncc1C(=O)N1CCC(O)(CN(C)Cc2ccc(F)cc2)C1` (configuration not stated) it is -7.16%; for `CNC(=O)CC1CC2(CCN(c3ncccn3)CC2)c2ccccc21` (configuration not stated) it is 11.6%.
As to `CN(C)S(=O)(=O)N1CCC2(COCc3cnc(-c4cccnc4)nc32)C1` (configuration not stated), the cytotoxicity at 10 µM is -115%.
The result for `Cc1cccc(COC[C@]23COC[C@H]2CN(C(=O)c2ccsc2)C3)n1` reads -7.85%; that for `COc1cccc(C(=O)C2CCCN(c3cc(C#N)ccn3)C2)c1` (configuration not stated), 1.85%.
The result for `CC(C(=O)NCc1ccc(N2CCCCCC2)nc1)n1cncn1` (configuration not stated) reads -11.2%; that for `COc1ccc(OC)c(C(O)CN2CCN(C3CCCC3)CC2)c1` (configuration not stated), 6.81%; that for `O=C(C1CCCc2[nH]ncc21)N1CCCC2(C1)OCCO2` (configuration not stated), -1.26%.
In the case of `CC(CN1CCN(C)CC1)NC(=O)c1cc(Cl)c2c(c1)OCO2` (configuration not stated), the cytotoxicity at 10 µM is -14%.
For `COc1ncc(CN2C[C@@H]3CC[C@@](O)(c4ccc(C)cn4)[C@@H]3C2)cn1`, the cytotoxicity at 10 µM is -10.3%.
The result for `CC(CN1CCCC1)C(=O)N1CCC(c2nccn2CC2CC2)CC1` (configuration not stated) reads -26.3%; that for `CN(CC(=O)N1CCCC1c1noc(C2CC2)n1)S(C)(=O)=O` (configuration not stated), -8.2%.
Consider `CN1CCC(C(=O)N2CCC(c3ccc4c(N)n[nH]c4n3)CC2)CC1`, for which the cytotoxicity at 10 µM was determined as 2.43%.
The figure for `O=C(c1n[nH]cc1Cl)N1CCOCC1` is 9.02%; for `COCCc1noc(Cn2ccc3ccccc3c2=O)n1` it is 0.0869%.
With `CCN1CCC12CCN(C(=O)c1cc(C)on1)C2` (configuration not stated), the cytotoxicity at 10 µM amounted to 5.71%.
Take `Cc1ccc(CN2C[C@@H]3COC[C@@H](CC(=O)N4CCOCC4)[C@@H]3C2)s1`: the cytotoxicity at 10 µM is -2.04%.
The result for `CN(CC(N)=O)Cc1c(Cl)ccc2cccnc12` reads 4.53%; that for `O=C(CCc1nnc(-c2ccccc2)o1)N1CCCC1c1ccc[nH]1` (configuration not stated), -3.33%; that for `Cc1nnc2n1CCN(C(=O)C(C)Oc1ccc(C#N)cc1)C2` (configuration not stated), -0.643%.
Regarding `COC(C)(C)C(=O)N1CCC(c2cc(CN(C)C)n(C)n2)CC1`, the cytotoxicity at 10 µM came out at 0.748%.
For the compound `O=C(NCC1CC1)C12CC(CN1Cc1nccs1)C2`, the cytotoxicity at 10 µM is -4.6%.
The result for `CC(=O)NCc1nnn2c1CN(c1ncc(C)cn1)CCC2` reads -102%; that for `CN(C)CCN(Cc1cccnc1)C(=O)c1ccn(-c2ccccc2)n1`, 2.41%; that for `CCn1nc2c(cc1=O)CN(CCOc1ccc(C#N)cc1)CC2`, -3.73%.
As to `CCN1CCN(C(=O)CCc2c(C)noc2Cl)CC1`, the cytotoxicity at 10 µM is -4.37%.
`Cc1cc(CNC2(c3ccc(Cl)cc3)CC2)no1`: the cytotoxicity at 10 µM was 1.5%.
The figure for `Cc1ccc(C)c(S(=O)(=O)CCN2CCCC2Cn2cccn2)c1` (configuration not stated) is -8.78%.
Consider `CN(Cc1ccco1)C[C@H]1OC[C@@H]2CCN(Cc3ccsc3)C[C@@H]21`, for which the cytotoxicity at 10 µM was -3.2%.
For the compound `O=C(NCCNc1ncccn1)N1CCN(c2nccs2)CC1`, the cytotoxicity at 10 µM is -13.8%.
For `Cc1ccc(N2CCCC(N(C)Cc3noc(C4CC4)n3)C2)nn1` (configuration not stated), the cytotoxicity at 10 µM came out at 1.6%.
The result for `Fc1ccc(N2CCN(CCCc3cn[nH]c3)CC2)cc1` reads -144%; that for `C=C(C)COc1cccc(C(=O)N2CCC(O)(c3ccccc3)CC2)c1`, -44.9%; that for `Cc1cc(C(=O)N(C)C)nc(C2(C)CCCN2c2ccccc2)n1` (configuration not stated), 4.89%.
The figure for `CCN1CC2(CCC1=O)CCN(CCc1nccn1C)CC2` is 4.65%.
Consider `CCc1nnc2n1CCN(Cc1csc(-c3ncccn3)n1)C2`, for which the cytotoxicity at 10 µM was -2.33%.
On to `CCc1oc(C(=O)N(C)Cc2nonc2C)cc1CN(CC)CC`, for which the cytotoxicity at 10 µM was -10.3%.
The result for `Cn1cc(CN(C(=O)c2ccc3ncsc3c2)C2CC2)cn1` reads 3.11%; that for `O=C(NCc1cccs1)[C@H]1CO[C@H]2CCN(C3CCCC3)C[C@H]2C1`, -110%; that for `O=C([C@@H]1CN(Cc2nccs2)C[C@H]2OCC[C@H]21)N1CCOCC1`, -105%.
For `CC1c2ncc(CN3CCN(C)CC3)n2CCN1Cc1ccc(F)cc1` (configuration not stated), the cytotoxicity at 10 µM was 2.49%.
Take `O=c1[nH]c(-c2ccc(Cl)cc2)nc2c1CCNC2`: the cytotoxicity at 10 µM stood at 4.42%.
Take `Cn1cc(CNCC2Cn3nnc(-c4ccccc4)c3CO2)cn1` (configuration not stated): the cytotoxicity at 10 µM is -4.66%.
For `CCS(=O)(=O)c1ccc(CNc2c(Cl)cccc2C#N)cc1`, the cytotoxicity at 10 µM is -50.6%.
Regarding `COCC(=O)NCCCn1nc2ccccn2c1=O`, the cytotoxicity at 10 µM came out at 11.8%.
The figure for `CCC(CC)(CN)NC(C)c1ccccc1` (configuration not stated) is 4.02%; for `CCc1nnsc1C(=O)NCc1c(C)nn(CCOC)c1C` it is -8.8%; for `O=C(c1cccnc1)N1CCSCC1` it is -15.1%.
As for `O=C(c1ccc2ccccc2c1)C1CCCN(C(=O)Cn2cncn2)C1` (configuration not stated), the cytotoxicity at 10 µM came to 2.6%.
The result for `c1cncc(OCCCNC2COc3ccccc3C2)c1` (configuration not stated) reads -7.84%; that for `CN1CCN(S(=O)(=O)c2cccc(C#N)c2)c2ccc(F)cc21`, 2.98%; that for `O=C(Cc1ccc(F)cc1)NCCNS(=O)(=O)c1ccc(F)c(F)c1`, -6.7%.
On to `NC(=O)CN(Cc1ncc(-c2ccc(Cl)cc2)o1)C1CCCC1`, for which the cytotoxicity at 10 µM was -1.99%.
Turning to `Cn1ncc2c1CN(C(=O)Cc1ccccn1)CC2COCC1CC1` (configuration not stated), the cytotoxicity at 10 µM was -73.6%.
Regarding `c1cc(CN2CCC3(CC2)COC(COCC2CC2)C3)co1` (configuration not stated), the cytotoxicity at 10 µM is -4.19%.
